Test results from ChEMBL document CHEMBL4725360, “Optimization of Acetazolamide-Based Scaffold as Potent Inhibitors of Vancomycin-Resistant Enterococcus” (J Med Chem, 2020).
Converted amounts (≈) assume the structure as drawn. The source made the active and inactive calls. The rule behind the calls is not given here.

Assays:
[1] = test system: Enterococcus faecium; assay: Antibacterial activity against Enterococcus faecium HM965 incubated for 18 to 20 hrs under aerobic condition by CLSI protocol based broth microdilution assay; format: functional; details: time hrs 18-20
In short: (§1)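 Broth microdilution per CLSI. Strains grown aerobically overnight on trypticase soy agar at 37 °C. Inoculum set to 0.5 McFarland, diluted in trypticase soy broth to about 5 × 10⁵ CFU/mL. Agents serially diluted, plates incubated aerobically at 37 °C for 18–20 h. MIC is the lowest concentration with no visible growth. Compound stocks 10 mg/mL in DMSO.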

[2] = test system: Enterococcus faecium; assay: Antibacterial activity against Enterococcus faecium HM968 incubated for 18 to 20 hrs under aerobic condition by CLSI protocol based broth microdilution assay; format: functional; details: time hrs 18-20; in short: as §1
[3] = test system: Enterococcus faecium; assay: Antibacterial activity against Enterococcus faecium NR-28978 incubated for 18 to 20 hrs under aerobic condition by CLSI protocol based broth microdilution assay; format: functional; details: time hrs 18-20; in short: as §1
[4] = test system: Enterococcus faecium; assay: Antibacterial activity against Enterococcus faecium NR-31903 incubated for 18 to 20 hrs under aerobic condition by CLSI protocol based broth microdilution assay; format: functional; details: time hrs 18-20; in short: as §1
[5] = test system: Enterococcus faecium; assay: Antibacterial activity against Enterococcus faecium NR-32065 incubated for 18 to 20 hrs under aerobic condition by CLSI protocol based broth microdilution assay; format: functional; details: time hrs 18-20; in short: as §1
[6] = test system: Enterococcus faecium; assay: Antibacterial activity against Enterococcus faecium NR-31914 incubated for 18 to 20 hrs under aerobic condition by CLSI protocol based broth microdilution assay; format: functional; details: time hrs 18-20; in short: as §1
[7] = test system: Enterococcus faecium; assay: Antibacterial activity against Enterococcus faecium NR-31916 incubated for 18 to 20 hrs under aerobic condition by CLSI protocol based broth microdilution assay; format: functional; details: time hrs 18-20; in short: as §1
[8] = test system: Enterococcus faecium; assay: Antibacterial activity against Enterococcus faecium NR-32052 incubated for 18 to 20 hrs under aerobic condition by CLSI protocol based broth microdilution assay; format: functional; details: time hrs 18-20; in short: as §1
[9] = test system: Enterococcus faecium; assay: Antibacterial activity against Enterococcus faecium NR-31971 incubated for 18 to 20 hrs under aerobic condition by CLSI protocol based broth microdilution assay; format: functional; details: time hrs 18-20; in short: as §1
[10] = test system: Enterococcus faecalis; assay: Antibacterial activity against Enterococcus faecalis HM-335 incubated for 18 to 20 hrs under aerobic condition by CLSI protocol based broth microdilution assay; format: functional; details: time hrs 18-20; in short: as §1
[11] = test system: Enterococcus faecalis; assay: Antibacterial activity against Enterococcus faecalis HM-334 incubated for 18 to 20 hrs under aerobic condition by CLSI protocol based broth microdilution assay; format: functional; details: time hrs 18-20; in short: as §1
[12] = test system: Enterococcus faecalis; assay: Antibacterial activity against Enterococcus faecalis NR-31975 incubated for 18 to 20 hrs under aerobic condition by CLSI protocol based broth microdilution assay; format: functional, organism-based; details: time hrs 18-20; in short: as §1
[13] = test system: Enterococcus faecalis; assay: Antibacterial activity against Enterococcus faecalis NR-31970 incubated for 18 to 20 hrs under aerobic condition by CLSI protocol based broth microdilution assay; format: functional, organism-based; details: time hrs 18-20; in short: as §1
[14] = test system: Caco-2; assay: Cytotoxicity against human Caco2 cells at 128 ug/ml incubated for 2 hrs by MTS assay; format: cell-based; details: caco-2, 2 h, dose 128 µg/ml
In short: (§2)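 Caco-2 cells maintained in DMEM with 10% FBS, non-essential amino acids and penicillin-streptomycin at 37 °C, 5% CO₂. Compound exposure for 2 h in serum-free medium at several concentrations; DMSO-matched controls. Viability expressed relative to DMSO controls (mean ± SD), and CC₅₀ derived.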

[15] = Cytotoxicity against human Caco2 cells incubated for 2 hrs by MTS assay; format: cell-based; details: Caco-2 cells; in short: as §2
[16] = test system: Enterococcus faecium; assay: Inhibition of carbonic anhydrase in Enterococcus faecium ATCC 700221 assessed as antibacterial activity incubated for 18 to 20 hrs in presence of ambient air by CLSI protocol based broth microdilution assay; details: time hrs 18-20
In short: (§3)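 CLSI broth microdilution: inoculum about 5 × 10⁵ CFU/mL in trypticase soy broth with serial dilutions of agents. Paired plates incubated at 37 °C for 18–20 h, one set in ambient air ("normal"), the other under 5% CO₂. MIC is the lowest concentration completely inhibiting visible growth.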

[17] = test system: Enterococcus faecium; assay: Inhibition of carbonic anhydrase in Enterococcus faecium ATCC 700221 assessed as antibacterial activity incubated for 18 to 20 hrs in presence of 5% CO2 by CLSI protocol based broth microdilution assay; details: time hrs 18-20; in short: as §3
[18] = test system: Enterococcus faecium; assay: Antibacterial activity against Enterococcus faecium NR-31972 incubated for 18 to 20 hrs under aerobic condition by CLSI protocol based broth microdilution assay; format: functional; details: time hrs 18-20; in short: as §1
[19] = test system: Enterococcus faecium; assay: Inhibition of carbonic anhydrase in Enterococcus faecium NR-31971 assessed as antibacterial activity incubated for 18 to 20 hrs in presence of ambient air by CLSI protocol based broth microdilution assay; details: time hrs 18-20; in short: as §3
[20] = test system: Enterococcus faecium; assay: Inhibition of carbonic anhydrase in Enterococcus faecium NR-31972 assessed as antibacterial activity incubated for 18 to 20 hrs in presence of ambient air by CLSI protocol based broth microdilution assay; details: time hrs 18-20; in short: as §3
[21] = test system: Enterococcus faecium; assay: Inhibition of carbonic anhydrase in Enterococcus faecium HM-965 assessed as antibacterial activity incubated for 18 to 20 hrs in presence of ambient air by CLSI protocol based broth microdilution assay; details: time hrs 18-20; in short: as §3
[22] = test system: Enterococcus faecalis; assay: Inhibition of carbonic anhydrase in Enterococcus faecalis HM-334 assessed as antibacterial activity incubated for 18 to 20 hrs in presence of ambient air by CLSI protocol based broth microdilution assay; details: time hrs 18-20; in short: as §3
[23] = test system: Enterococcus faecium; assay: Inhibition of carbonic anhydrase in Enterococcus faecium NR-31971 assessed as antibacterial activity incubated for 18 to 20 hrs in presence of 5% CO2 by CLSI protocol based broth microdilution assay; details: time hrs 18-20; in short: as §3
[24] = test system: Enterococcus faecium; assay: Inhibition of carbonic anhydrase in Enterococcus faecium NR-31972 assessed as antibacterial activity incubated for 18 to 20 hrs in presence of 5% CO2 by CLSI protocol based broth microdilution assay; details: time hrs 18-20; in short: as §3
[25] = test system: Enterococcus faecium; assay: Inhibition of carbonic anhydrase in Enterococcus faecium HM-965 assessed as antibacterial activity incubated for 18 to 20 hrs in presence of 5% CO2 by CLSI protocol based broth microdilution assay; details: time hrs 18-20; in short: as §3
[26] = test system: Enterococcus faecalis; assay: Inhibition of carbonic anhydrase in Enterococcus faecalis HM-334 assessed as antibacterial activity incubated for 18 to 20 hrs in presence of 5% CO2 by CLSI protocol based broth microdilution assay; details: time hrs 18-20; in short: as §3
[27] = test system: Enterococcus faecium; assay: Antibacterial activity against Enterococcus faecium ATCC 700221 by CLSI protocol based assay; format: functional; in short: as §1
[28] = test system: Enterococcus faecium; assay: Bacteriostatic activity against Enterococcus faecium ATCC 700221 assessed as reduction in bacterial burden at 5 times MIC preincubated for 24 hrs followed by replating on soya agar plates and measured after 16 hrs by time-kill assay; format: functional, organism-based
In short: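 E. faecium ATCC 700221 overnight culture diluted in trypticase soy broth to 3.5 × 10⁶ CFU/mL. […] Samples taken at 2, 4, 6, 8, 12 and 24 h, diluted in PBS and plated on trypticase soy agar. Colonies counted after 16 h at 37 °C. Detection limit 100 CFU/mL. Two-way ANOVA with Dunnett's test.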

[29] = Aqueous solubility of compound in pH 7.4 PBS measured at 24 hrs by HPLC analysis; format: physicochemical; details: buffer, pH 7.4, 24 h
In short: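 HPLC principal-peak area of the buffer sample compared with a 200 μM calibration standard in methanol/water 60/40.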

[30] = Apparent permeability across apical to basolateral side in human Caco2 cells; format: ADME, cell-based; details: caco-2
In short: (§4)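 Bi-directional Caco-2 monolayer permeability, run at Eurofins: donor at pH 6.5, receiver at pH 7.4, both A→B and B→A. Papp derived from receiver concentration at the end point, incubation time, monolayer area and mid-point donor concentration. Concentrations taken as peak areas.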

[31] = Apparent permeability across basolateral to apical side in human Caco2 cells; format: ADME, cell-based; details: caco-2; in short: as §4
[32] = Metabolic stability in human liver microsomes assessed as compound remaining measured after 60 mins; format: ADME, Microsome; details: 1 h
In short: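 Human liver microsomes at 0.1 mg/mL, 37 °C. Percent parent remaining at 60 min, mean of 2 replicates.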

[33] = Half life in human liver microsomes after 60 mins; format: ADME, Microsome; details: 1 h

| SMILES | MIC [1] [µg/mL] | MIC [2] [µg/mL] | MIC [3] [µg/mL] | MIC [4] [µg/mL] | MIC [5] [µg/mL] | MIC [6] [µg/mL] | MIC [7] [µg/mL] | MIC [8] [µg/mL] | MIC [9] [µg/mL] | MIC [10] [µg/mL] | MIC [11] [µg/mL] | Activity [12] | Activity [13] | Activity [14] | CC50 at 2 h [15] [µg/mL] | inhibition [16] | inhibition [17] | MIC [18] [µg/mL] | also measured |
| --- | --- | --- | --- | --- | --- | --- | --- | --- | --- | --- | --- | --- | --- | --- | --- | --- | --- | --- | --- |
| CC(C)(C)CC(=O)Nc1nnc(S(N)(=O)=O)s1 | 0.015 (≈ 0.0539 µM) | 0.015 (≈ 0.0539 µM) | 0.03 (≈ 0.108 µM) | 0.015 (≈ 0.0539 µM) | 0.007 (≈ 0.0251 µM) | 0.007 (≈ 0.0251 µM) | 0.03 (≈ 0.108 µM) | 0.015 (≈ 0.0539 µM) | 0.06 (≈ 0.216 µM) | 0.03 (≈ 0.108 µM) | 0.03 (≈ 0.108 µM) | Active | Active | Non-Toxic | > 128 | Active | inactive | 0.015 (≈ 0.0539 µM) | – |
| NS(=O)(=O)c1nnc(NC(=O)CC2CCCCC2)s1 | – | – | 0.125 (≈ 0.411 µM) | 0.125 (≈ 0.411 µM) | – | – | 0.125 (≈ 0.411 µM) | – | – | – | – | Active | Active | Non-Toxic | > 128 | – | – | – | MIC [19]: 0.03 µg/mL; MIC [20]: 0.06 µg/mL; MIC [21]: 0.06 µg/mL; MIC [22]: 0.03 µg/mL; MIC [16]: 0.06 µg/mL; MIC [23]: > 64 µg/mL; MIC [24]: > 64 µg/mL; MIC [25]: > 64 µg/mL; MIC [26]: > 64 µg/mL; MIC [17]: > 64 µg/mL |
| NS(=O)(=O)c1nnc(NC(=O)C2CCCC2)s1 | 0.25 (≈ 0.905 µM) | 0.5 (≈ 1.81 µM) | 0.5 (≈ 1.81 µM) | 0.5 (≈ 1.81 µM) | 0.5 (≈ 1.81 µM) | 0.5 (≈ 1.81 µM) | 0.5 (≈ 1.81 µM) | 0.5 (≈ 1.81 µM) | 1 (≈ 3.62 µM) | 0.5 (≈ 1.81 µM) | 0.5 (≈ 1.81 µM) | Active | Active | Non-Toxic | > 128 | Active | inactive | 1 (≈ 3.62 µM) | – |
| CCOc1ccc2nc(S(N)(=O)=O)sc2c1 [ETHOXZOLAMIDE] | – | – | – | – | – | – | – | – | – | – | – | – | – | – | – | – | – | – | MIC [27]: 1 µg/mL (≈ 3.87 µM) |
| NS(=O)(=O)c1nnc(NC(=O)CN2CCOCC2)s1 | 1 (≈ 3.25 µM) | 1 (≈ 3.25 µM) | 2 (≈ 6.51 µM) | 2 (≈ 6.51 µM) | 2 (≈ 6.51 µM) | 2 (≈ 6.51 µM) | 1 (≈ 3.25 µM) | 1 (≈ 3.25 µM) | 2 (≈ 6.51 µM) | 0.5 (≈ 1.63 µM) | 4 (≈ 13 µM) | – | – | Non-Toxic | > 128 | Active | inactive | 4 (≈ 13 µM) | Activity [28]: Active; solubility [29]: 126.6 µM (≈ 38.9 µg/mL); Papp [30]: < 0.17 10^-6 cm/s; Papp [31]: < 0.17 10^-6 cm/s; Stabilty [32]: 86%; t1/2 [33]: 4.95 h |
